Results from ChEMBL document CHEMBL4680175, “Sulfonamide-based ring-fused analogues for CAN508 as novel carbonic anhydrase inhibitors endowed with antitumor activity: Design, synthesis, and in vitro biological evaluation” (Eur J Med Chem, 2020).
Active and inactive are the calls of the source. No cut-off for these calls is given here.

Tests used:
A549 = assay: Antitumor activity against human A549/ATCC cells assessed as cell growth inhibition at 10 uM incubated for 48 hrs by sulforhodamine B assay; assay type: functional; conditions: read-out: GI
Outline: (§1)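 NCI Drug Evaluation Branch protocol: primary single-dose screen at 10 μM across a 57-line human cancer panel. Drug exposure is 48 h. Cell growth and viability are read by sulforhodamine B assay. Data are given as a mean graph of percent growth of treated cells and reported as percentage growth inhibition (GI%).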

HT-29 = assay: Antitumor activity against human HT-29 cells assessed as cell growth inhibition at 10 uM incubated for 48 hrs by sulforhodamine B assay; assay type: functional; conditions: read-out: GI; outline: as §1
Hs-578T = assay: Antitumor activity against human HS 578T cells assessed as cell growth inhibition at 10 uM incubated for 48 hrs by sulforhodamine B assay; assay type: functional; conditions: read-out: GI; outline: as §1
HL-60(TB) = assay: Antitumor activity against human HL-60(TB) cells assessed as cell growth inhibition at 10 uM incubated for 48 hrs by sulforhodamine B assay; assay type: functional; conditions: read-out: GI
Outline: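 Single-dose NCI-60-type screen of 57 human cancer cell lines at 10 μM under the NCI Drug Evaluation Branch protocol. Drugs exposed for 48 h; growth and viability read by sulforhodamine B assay. Data given as mean-graph percent growth of treated cells, expressed as percent growth inhibition.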

M14 = assay: Antitumor activity against human M14 cells assessed as cell growth inhibition at 10 uM incubated for 48 hrs by sulforhodamine B assay; assay type: functional; conditions: read-out: GI; outline: as §1
MDA-MB-435 = assay: Antitumor activity against human MDA-MB-435 cells assessed as cell growth inhibition at 10 uM incubated for 48 hrs by sulforhodamine B assay; assay type: functional; conditions: read-out: GI; outline: as §1
TK-10 = assay: Antitumor activity against human TK-10 cells assessed as cell growth inhibition at 10 uM incubated for 48 hrs by sulforhodamine B assay; assay type: functional; conditions: read-out: GI
Outline: (§2)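 NCI one-dose screen: 57-cell-line panel exposed at 10 μM for 48 h, Drug Evaluation Branch protocol. Growth and viability read by sulforhodamine B; data given as percent growth inhibition from the mean-graph of percent growth of treated cells.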

SK-OV-3 = assay: Antitumor activity against human SK-OV-3 cells assessed as cell growth inhibition at 10 uM incubated for 48 hrs by sulforhodamine B assay; assay type: functional; conditions: read-out: GI; outline: as §1
NCI-H23 = assay: Antitumor activity against human NCI-H23 cells assessed as cell growth inhibition at 10 uM incubated for 48 hrs by sulforhodamine B assay; assay type: functional; conditions: read-out: GI; outline: as §1
SK-MEL-28 = assay: Antitumor activity against human SK-MEL-28 cells assessed as cell growth inhibition at 10 uM incubated for 48 hrs by sulforhodamine B assay; assay type: functional; conditions: read-out: GI; outline: as §1
ACHN = assay: Antitumor activity against human ACHN cells assessed as cell growth inhibition at 10 uM incubated for 48 hrs by sulforhodamine B assay; assay type: functional; conditions: read-out: GI; outline: as §1
UACC-62 = assay: Antitumor activity against human UACC-62 cells assessed as cell growth inhibition at 10 uM incubated for 48 hrs by sulforhodamine B assay; assay type: functional; conditions: read-out: GI; outline: as §2
SF-295 = assay: Antitumor activity against human SF295 cells assessed as cell growth inhibition at 10 uM incubated for 48 hrs by sulforhodamine B assay; assay type: functional; conditions: read-out: GI; outline: as §1
A498 = assay: Antitumor activity against human A498 cells assessed as cell growth inhibition at 10 uM incubated for 48 hrs by sulforhodamine B assay; assay type: functional; conditions: read-out: GI; outline: as §1
HCT-15 = assay: Antitumor activity against human HCT15 cells assessed as cell growth inhibition at 10 uM incubated for 48 hrs by sulforhodamine B assay; assay type: functional; conditions: read-out: GI; outline: as §1
DU-145 = assay: Antitumor activity against human DU-145 cells assessed as cell growth inhibition at 10 uM incubated for 48 hrs by sulforhodamine B assay; assay type: functional; conditions: read-out: GI; outline: as §1
OVCAR-4 = assay: Antitumor activity against human OVCAR-4 cells assessed as cell growth inhibition at 10 uM incubated for 48 hrs by sulforhodamine B assay; assay type: functional; conditions: read-out: GI; outline: as §1
EKVX = assay: Antitumor activity against human EKVX cells assessed as cell growth inhibition at 10 uM incubated for 48 hrs by sulforhodamine B assay; assay type: functional; conditions: read-out: GI; outline: as §1
UACC-257 = assay: Antitumor activity against human UACC-257 cells assessed as cell growth inhibition at 10 uM incubated for 48 hrs by sulforhodamine B assay; assay type: functional; conditions: read-out: GI; outline: as §2
Malme-3M = assay: Antitumor activity against human MALME-3M cells assessed as cell growth inhibition at 10 uM incubated for 48 hrs by sulforhodamine B assay; assay type: functional; conditions: read-out: GI; outline: as §1
SW-620 = assay: Antitumor activity against human SW620 cells assessed as cell growth inhibition at 10 uM incubated for 48 hrs by sulforhodamine B assay; assay type: functional; conditions: read-out: GI; outline: as §2
SNB-19 = assay: Antitumor activity against human SNB-19 cells assessed as cell growth inhibition at 10 uM incubated for 48 hrs by sulforhodamine B assay; assay type: functional; conditions: read-out: GI; outline: as §1
COLO 205 = assay: Antitumor activity against human COLO205 cells assessed as cell growth inhibition at 10 uM incubated for 48 hrs by sulforhodamine B assay; assay type: functional; conditions: read-out: GI; outline: as §1
Carbonic anhydrase 12 = Carbonic anhydrase 12 (Homo sapiens, UniProt O43570); assay: Inhibition of recombinant human carbonic anhydrase 12 preincubated with enzyme for 15 mins by phenol red dye based stopped flow CO2 hydrase assay
SR = assay: Antitumor activity against human SR cells assessed as cell growth inhibition at 10 uM incubated for 48 hrs by sulforhodamine B assay; assay type: functional; conditions: read-out: GI; outline: as §2
786-0 = assay: Antitumor activity against human 786-0 cells assessed as cell growth inhibition at 10 uM incubated for 48 hrs by sulforhodamine B assay; assay type: functional; conditions: read-out: GI; outline: as §1
HCC 2998 = assay: Antitumor activity against human HCC2998 cells assessed as cell growth inhibition at 10 uM incubated for 48 hrs by sulforhodamine B assay; assay type: functional; conditions: read-out: GI; outline: as §1
OVCAR-5 = assay: Antitumor activity against human OVCAR-5 cells assessed as cell growth inhibition at 10 uM incubated for 48 hrs by sulforhodamine B assay; assay type: functional; conditions: read-out: GI; outline: as §1
MDA-MB-468 [1] = assay: Antiproliferative activity against human MDA-MB-468 cells measured after 48 hrs under normoxic condition by MTT assay; assay type: functional, cell-based; conditions: MDA-MB-468, 48 h
MDA-MB-468 [2] = assay: Antiproliferative activity against human MDA-MB-468 cells measured after 48 hrs under CoCl2-induced hypoxic condition by MTT assay; assay type: functional, cell-based; conditions: MDA-MB-468, 48 h
MCF7 [3] = assay: Antiproliferative activity against human MCF7 cells measured after 48 hrs under CoCl2-induced hypoxic condition by MTT assay; assay type: functional, cell-based; conditions: MCF7, 48 h
MCF7 [4] = assay: Induction of apoptosis in human MCF7 cells assessed as necrotic cells by Annexin V-FITC/propidium iodide staining based flow cytometric analysis (reference value: 1.3 %); assay type: functional
MCF7 [5] = assay: Induction of apoptosis in human MCF7 cells assessed as fold increase in apoptotic cells by Annexin V-FITC/propidium iodide staining based flow cytometric analysis relative to control; assay type: functional
MCF7 [6] = assay: Induction of apoptosis in human MCF7 cells assessed as early apoptotic cells by Annexin V-FITC/propidium iodide staining based flow cytometric analysis (reference value: 0.47 %); assay type: functional
MCF7 [7] = assay: Induction of cell cycle arrest in human MCF7 cells assessed as accumulation at G2/M phase at IC50 concentration incubated for 24 hrs by PI/RNase staining based flow cytometric analysis; assay type: functional
Outline: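 Cells were washed in ice-cold PBS, fixed in ice-cold 70% ethanol, treated with 100 µg/mL RNase and stained with 40 µg/mL PI. DNA content was read by flow cytometry, with sub-G1 compared against control.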

MCF7 [8] = assay: Induction of apoptosis in human MCF7 cells assessed as late apoptotic cells by Annexin V-FITC/propidium iodide staining based flow cytometric analysis (reference value: 0.29 %); assay type: functional
MCF7 [9] = assay: Antiproliferative activity against human MCF7 cells measured after 48 hrs under normoxic condition by MTT assay; assay type: functional, cell-based; conditions: MCF7, 48 h

Carbonic anhydrase 12, sequence (O43570 whole entry): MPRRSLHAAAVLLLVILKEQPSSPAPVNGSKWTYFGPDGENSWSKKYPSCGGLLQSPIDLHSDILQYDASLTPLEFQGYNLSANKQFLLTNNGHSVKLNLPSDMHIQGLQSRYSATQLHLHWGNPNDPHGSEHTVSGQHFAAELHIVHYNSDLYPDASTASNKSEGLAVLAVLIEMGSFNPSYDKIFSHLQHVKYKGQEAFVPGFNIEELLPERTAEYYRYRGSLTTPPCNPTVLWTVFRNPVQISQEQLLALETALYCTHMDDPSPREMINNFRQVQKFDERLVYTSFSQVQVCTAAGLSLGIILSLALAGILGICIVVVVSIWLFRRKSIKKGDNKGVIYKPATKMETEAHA

Work on `Nc1nn2cc(-c3ccccc3)[nH]c2c1/N=N/c1ccc(S(N)(=O)=O)cc1` yielded an inhibition of growth at 10 µM (A549) of 67%, an inhibition of growth at 10 µM (HT-29) of 61% and an inhibition of growth at 10 µM (Hs-578T) of 95%. It also gave an inhibition of growth at 10 µM (HL-60(TB)) of 72%, an inhibition of growth at 10 µM (M14) of 69% and an inhibition of growth at 10 µM (MDA-MB-435) of 71%. For the same compound, the inhibition of growth at 10 µM (TK-10) was 52%, the inhibition of growth at 10 µM (SK-OV-3) was 87% and the inhibition of growth at 10 µM (NCI-H23) was 54%. The inhibition of growth at 10 µM (SK-MEL-28) was 55%, the inhibition of growth at 10 µM (ACHN) was 91% and the inhibition of growth at 10 µM (UACC-62) was 69%. For the same compound, the inhibition of growth at 10 µM (SF-295) was 52%, the inhibition of growth at 10 µM (A498) was 92% and the inhibition of growth at 10 µM (HCT-15) was 77%. For the same compound, the inhibition of growth at 10 µM (DU-145) was 57%, the inhibition of growth at 10 µM (OVCAR-4) was 63% and the inhibition of growth at 10 µM (EKVX) was 45%. The inhibition of growth at 10 µM (UACC-257) was 31%, the inhibition of growth at 10 µM (Malme-3M) was 74% and the inhibition of growth at 10 µM (SW-620) was 74%. It also gave an inhibition of growth at 10 µM (SNB-19) of 40%, an inhibition of growth at 10 µM (COLO 205) of 55% and a Ki (Carbonic anhydrase 12) of 30.6 nM. The inhibition of growth at 10 µM (SR) was 87%, the inhibition of growth at 10 µM (786-0) was 72% and the inhibition of growth at 10 µM (HCC 2998) was 54%. It also gave an inhibition of growth at 10 µM (OVCAR-5) of 35%.
`N#Cc1c(-c2ccc(F)cc2)nc2c(/N=N/c3ccc(S(N)(=O)=O)cc3)c(N)nn2c1N` was tested, and the IC50 (MDA-MB-468 [1]) was 5.38 µM, the inhibition of growth at 10 µM (Hs-578T) was 23% and the IC50 (MDA-MB-468 [2]) was 11.3 µM. The IC50 (MCF7 [3]) was 7.73 µM, the Activity (MCF7 [4]) was 1.75% and the “fold change (FC)” value (MCF7 [5]) was 23. The Activity (MCF7 [6]) was 6.58%, the inhibition of growth at 10 µM (Malme-3M) was 20% and the Ki (Carbonic anhydrase 12) was 10.9 nM. For the same compound, the Activity (MCF7 [7]) was “Active”, the Activity (MCF7 [8]) was 10.89% and the IC50 (MCF7 [9]) was 2.96 µM.
For `Cc1ccc(-c2nc3c(/N=N/c4ccc(S(N)(=O)=O)cc4)c(N)nn3c(N)c2C#N)cc1`, the inhibition of growth at 10 µM (A549) was 37%, the inhibition of growth at 10 µM (HT-29) was 64% and the IC50 (MDA-MB-468 [1]) was 1.37 µM. It also gave an inhibition of growth at 10 µM (Hs-578T) of 61%, an inhibition of growth at 10 µM (HL-60(TB)) of 97% and an IC50 (MDA-MB-468 [2]) of 3.03 µM. It also gave an inhibition of growth at 10 µM (M14) of 54%, an IC50 (MCF7 [3]) of 15.1 µM and an inhibition of growth at 10 µM (MDA-MB-435) of 48%. For the same compound, the inhibition of growth at 10 µM (TK-10) was 34%, the inhibition of growth at 10 µM (SK-OV-3) was 36% and the inhibition of growth at 10 µM (NCI-H23) was 56%. It also gave an inhibition of growth at 10 µM (SK-MEL-28) of 47%, an inhibition of growth at 10 µM (ACHN) of 100% and an inhibition of growth at 10 µM (UACC-62) of 47%. For the same compound, the inhibition of growth at 10 µM (SF-295) was 51%, the inhibition of growth at 10 µM (A498) was 41% and the inhibition of growth at 10 µM (HCT-15) was 18%. For the same compound, the inhibition of growth at 10 µM (DU-145) was 65%, the inhibition of growth at 10 µM (OVCAR-4) was 48% and the inhibition of growth at 10 µM (EKVX) was 30%. The inhibition of growth at 10 µM (UACC-257) was 28%, the inhibition of growth at 10 µM (Malme-3M) was 51% and the inhibition of growth at 10 µM (SW-620) was 83%. For the same compound, the inhibition of growth at 10 µM (SNB-19) was 42%, the inhibition of growth at 10 µM (COLO 205) was 86% and the Ki (Carbonic anhydrase 12) was 48.8 nM. The inhibition of growth at 10 µM (SR) was 71%, the inhibition of growth at 10 µM (786-0) was 35% and the inhibition of growth at 10 µM (HCC 2998) was 48%. For the same compound, the inhibition of growth at 10 µM (OVCAR-5) was 21% and the IC50 (MCF7 [9]) was 6.8 µM.
